{"source": "ChEMBL document CHEMBL1131233", "about": "“Synthesis and structure-activity relationships of bafilomycin A1 derivatives as inhibitors of vacuolar H+-ATPase” (J Med Chem, 1998)", "data": [{"molecular_target": "V-type proton ATPase subunit B, brain isoform (Bos taurus) (UniProt P31408)", "sequence (P31408 whole entry, canonical isoform)": "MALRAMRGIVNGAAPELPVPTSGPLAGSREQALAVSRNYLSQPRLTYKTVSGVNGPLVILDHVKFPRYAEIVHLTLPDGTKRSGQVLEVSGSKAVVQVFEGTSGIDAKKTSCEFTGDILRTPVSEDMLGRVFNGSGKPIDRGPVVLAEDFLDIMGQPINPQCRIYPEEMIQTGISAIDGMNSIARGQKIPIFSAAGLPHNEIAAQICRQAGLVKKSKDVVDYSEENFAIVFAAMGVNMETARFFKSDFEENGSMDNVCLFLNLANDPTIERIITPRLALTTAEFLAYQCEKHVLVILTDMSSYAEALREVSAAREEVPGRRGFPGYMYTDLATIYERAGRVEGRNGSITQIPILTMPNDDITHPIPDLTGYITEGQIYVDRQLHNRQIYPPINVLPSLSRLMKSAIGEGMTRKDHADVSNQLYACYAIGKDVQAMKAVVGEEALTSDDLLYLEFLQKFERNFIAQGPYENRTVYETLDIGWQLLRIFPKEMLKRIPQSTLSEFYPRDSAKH", "assay": "Inhibition of V-ATPase-driven proton transport in membrane vesicles derived from bovine chromaffin granules (bCG); Potency ratio expressed as IC50 of compound/IC50 of baf A1", "outline": "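Proton transport in bovine chromaffin granule inside-out vesicles, read by acridine orange (5 μM) fluorescence quench with 1 mM Na₂ATP, pH 7.4. IC50 from ≥3 duplicated doses by four-parameter logistic fit. Each IC50 is divided by the bafilomycin A₁ IC50 from the same experiment, to correct for membrane batch and protein level.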", "values": [{"molecule": "CO/C1=C\\C(C)=C\\[C@@H](C)[C@@H](O)[C@@H](C)C/C(C)=C/C=C/[C@H](OC)[C@@H]([C@@H](C)[C@@H](O)[C@H](C)[C@@]2(O)CC(=O)[C@H](C)[C@@H](C(C)C)O2)OC1=O", "Potency ratio": 2.2}, {"molecule": "CO/C1=C\\C(C)=C\\[C@@H](C)[C@@H](O)[C@@H](C)C/C(C)=C/C=C/[C@H](OC)[C@@H]([C@@H](C)[C@@H](O)[C@H](C)[C@@]2(O)C[C@@H](N3CCCCC3)[C@H](C)[C@@H](C(C)C)O2)OC1=O", "Potency ratio": 6.7}, {"molecule": "CCCO[C@@H]1C[C@](OC)([C@@H](C)[C@H](O)[C@H](C)[C@H]2OC(=O)/C(OC)=C/C(C)=C/[C@@H](C)[C@@H](O)[C@@H](C)C/C(C)=C/C=C/[C@@H]2OC)O[C@H](C(C)C)[C@H]1C", "Potency ratio": 5}, {"molecule": "CO/C1=C\\C(C)=C\\[C@@H](C)[C@@H](O)[C@@H](C)C/C(C)=C/C=C/[C@H](OC)[C@@H]([C@@H](C)[C@@H](O)[C@H](C)[C@@]2(O)C[C@@H](NC3CCCCC3)[C@H](C)[C@@H](C(C)C)O2)OC1=O", "Potency ratio": 9.2}, {"molecule": "C/C=C/CC(=O)[C@@H](C)[C@H](O)[C@H](C)[C@H]1OC(=O)/C(OC)=C/C(C)=C/[C@@H](C)[C@@H](O)[C@@H](C)C/C(C)=C/C=C/[C@@H]1OC", "Potency ratio": 21}, {"molecule": "CO/C1=C\\C(C)=C\\[C@@H](C)C(=O)[C@@H](C)C/C(C)=C/C=C/[C@H](OC)[C@@H]([C@@H](C)[C@@H](O)[C@H](C)[C@@]2(O)C[C@@H](O)[C@H](C)[C@@H](C(C)C)O2)OC1=O", "Potency ratio": 32}, {"molecule": "COC1/C=C(\\C)C[C@@H](C)[C@@H](O)[C@@H](C)CC(C)/C=C/CC(OC)[C@@H]([C@@H](C)[C@@H](O)[C@H](C)[C@@]2(O)C[C@@H](O)[C@H](C)[C@@H](C(C)C)O2)OC1=O", "note": "(some centres not stated)", "Potency ratio": 2110}, {"molecule": "C/C=C/CC(O)[C@@H](C)[C@H](O)[C@H](C)[C@H]1OC(=O)/C(OC)=C/C(C)=C/[C@@H](C)[C@@H](O)[C@@H](C)C/C(C)=C/C=C/[C@@H]1OC", "note": "(some centres not stated)", "Potency ratio": 2.6}, {"molecule": "CO/C1=C\\C(C)=C\\[C@@H](C)C(=O)[C@@H](C)C/C(C)=C/C=C/[C@H](OC)[C@@H]([C@@H](C)[C@@H](O)[C@H](C)[C@@]2(O)CC(=O)[C@H](C)[C@@H](C(C)C)O2)OC1=O", "Potency ratio": 112}, {"molecule": "CCO[C@@H]1C[C@](O)([C@@H](C)[C@H](O)[C@H](C)[C@H]2OC(=O)/C(OC)=C/C(C)=C/[C@@H](C)[C@@H](O)[C@@H](C)C/C(C)=C/C=C/[C@@H]2OC)O[C@H](C(C)C)[C@H]1C", "Potency ratio": 1.2}, {"molecule": "CO/C1=C\\C(C)=C\\[C@@H](C)[C@@H](O)[C@@H](C)C/C(C)=C/C=C/[C@H](OC)[C@@H]([C@@H](C)[C@@H](O)[C@H](C)C(=O)/C=C/[C@H](C)C(O)C(C)C)OC1=O", "note": "(some centres not stated)", "Potency ratio": 15}, {"molecule": "CO/C1=C\\C(C)=C\\[C@@H](C)[C@@H](O)[C@@H](C)C/C(C)=C/C=C/[C@H](OC)[C@@H]([C@@H](C)[C@@H](O)[C@H](C)[C@@]2(O)C[C@@H](OC)[C@H](C)[C@@H](C(C)C)O2)OC1=O", "Potency ratio": 1.2}, {"molecule": "CO/C1=C\\C(C)=C\\C(C)C(=O)[C@@H](C)C/C(C)=C/C=C/C(OC)[C@@H]([C@@H](C)C(=O)[C@H](C)C2=CC(=O)[C@H](C)[C@@H](C(C)C)O2)OC1=O", "note": "(some centres not stated)", "Potency ratio": 3050}, {"molecule": "CO/C1=C\\C(C)=C\\[C@@H](C)[C@@H](O)[C@@H](C)C/C(C)=C/C=C/[C@H](OC)[C@@H]([C@@H](C)[C@@H](O)[C@H](C)[C@@]2(O)C[C@@H](O)[C@H](C)[C@@H](C(C)C)O2)OC1=O", "Potency ratio": 1}, {"molecule": "CO/C1=C\\C(C)=C\\[C@@H](C)[C@@H](O)[C@@H](C)C/C(C)=C/C=C/[C@H](OC)[C@@H]([C@@H](C)[C@@H](O)[C@H](C)C(O)C[C@H](O)[C@H](C)C(O)C(C)C)OC1=O", "note": "(some centres not stated)", "Potency ratio": 8.2}, {"molecule": "COC(=O)/C(=C/C(C)=C/[C@@H](C)[C@@H](O)[C@@H](C)C/C(C)=C/C=C/[C@H](OC)[C@H](O)[C@@H](C)[C@@H](O)[C@H](C)[C@@]1(O)C[C@@H](O)[C@H](C)[C@@H](C(C)C)O1)OC", "Potency ratio": 330}, {"molecule": "CO/C1=C\\C(C)=C\\[C@@H](C)[C@@H](O)[C@@H](C)C/C(C)=C/C=C/[C@H](OC)[C@@H]([C@@H](C)[C@@H](O)[C@H](C)[C@@]2(OC)C[C@@H](O)[C@H](C)[C@@H](C(C)C)O2)OC1=O", "Potency ratio": 1.4}]}]}
